From article PMC5890913 (Cancer research, 2017)

What was measured:
[1] = system: PSA and FKBP5 gene expression in LNCaP cells; assay: AR-target gene expression; assay type: cell-based; conditions: 0.1 nM R1881, 24 hours
[2] = system: LNCaP cells; assay: LNCaP cell proliferation; assay type: cell-based; conditions: 0.1 nM R1881, 6 days
[3] = system: AR; conditions: no reference given; cited from earlier work
[4] = target: T1, progesterone receptor (PR) (Homo sapiens, UniProt P06401); assay: PR transactivation in HEK-293 cells; assay type: cell-based; conditions: HEK-293, progesterone
T1 sequence (P06401 1-933): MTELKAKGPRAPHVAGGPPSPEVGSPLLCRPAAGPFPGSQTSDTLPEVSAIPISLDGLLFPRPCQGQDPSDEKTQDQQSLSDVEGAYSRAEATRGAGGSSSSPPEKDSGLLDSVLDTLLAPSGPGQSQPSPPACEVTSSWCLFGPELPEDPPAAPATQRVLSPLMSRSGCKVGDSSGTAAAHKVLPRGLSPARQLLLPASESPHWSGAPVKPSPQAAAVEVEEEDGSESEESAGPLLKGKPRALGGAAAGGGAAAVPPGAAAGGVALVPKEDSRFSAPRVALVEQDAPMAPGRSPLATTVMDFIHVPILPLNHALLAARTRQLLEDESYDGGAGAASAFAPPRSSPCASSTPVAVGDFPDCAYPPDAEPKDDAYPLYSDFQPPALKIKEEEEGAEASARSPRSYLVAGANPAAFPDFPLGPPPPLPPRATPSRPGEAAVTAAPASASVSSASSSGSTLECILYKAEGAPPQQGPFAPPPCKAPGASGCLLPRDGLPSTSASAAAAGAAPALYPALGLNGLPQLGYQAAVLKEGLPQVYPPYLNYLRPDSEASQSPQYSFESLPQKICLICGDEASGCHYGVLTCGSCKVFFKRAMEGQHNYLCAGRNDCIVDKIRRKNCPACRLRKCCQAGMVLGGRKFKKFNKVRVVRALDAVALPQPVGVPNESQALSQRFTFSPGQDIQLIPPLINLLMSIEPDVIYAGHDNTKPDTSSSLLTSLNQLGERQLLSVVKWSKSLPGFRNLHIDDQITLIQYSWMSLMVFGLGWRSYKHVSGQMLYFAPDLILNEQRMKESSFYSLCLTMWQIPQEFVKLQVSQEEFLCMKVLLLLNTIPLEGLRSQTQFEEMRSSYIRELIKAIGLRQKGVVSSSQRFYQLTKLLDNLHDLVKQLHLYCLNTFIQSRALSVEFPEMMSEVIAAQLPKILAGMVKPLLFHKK

[5] = system: AR recruitment to PSA enhancer ARE; assay: ChIP: AR recruitment to the PSA enhancer ARE in LNCaP cells; assay type: cell-based; conditions: 10 μM pre-treatment 30 minutes, 0.1 nM R1881 2 hours
[6] = target: T2, PR in T47D cells (Homo sapiens, UniProt P06401); assay: PR protein level by Western blot in T47D cells; assay type: cell-based
T2 sequence (P06401 1-933): T1 sequence (P06401 1-933)
Outline: (§1)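 T47D breast cancer cells were plated in growth medium and treated with a range of test compound doses. PR, ER and actin levels were read by Western blot, with actin as the loading control.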

[7] = system: F876L-AR in LNCaP-EnzR cells; assay: PSA expression in enzalutamide-resistant LNCaP-EnzR cells; assay type: cell-based; conditions: F876L mutant, 0.1 nM R1881
[8] = target: T3, glucocorticoid receptor (GR) in PC-3 cells (Homo sapiens, UniProt P04150); assay: GR protein level in transiently transfected PC-3 cells; assay type: cell-based; conditions: transient transfection
T3 sequence (P04150 1-777): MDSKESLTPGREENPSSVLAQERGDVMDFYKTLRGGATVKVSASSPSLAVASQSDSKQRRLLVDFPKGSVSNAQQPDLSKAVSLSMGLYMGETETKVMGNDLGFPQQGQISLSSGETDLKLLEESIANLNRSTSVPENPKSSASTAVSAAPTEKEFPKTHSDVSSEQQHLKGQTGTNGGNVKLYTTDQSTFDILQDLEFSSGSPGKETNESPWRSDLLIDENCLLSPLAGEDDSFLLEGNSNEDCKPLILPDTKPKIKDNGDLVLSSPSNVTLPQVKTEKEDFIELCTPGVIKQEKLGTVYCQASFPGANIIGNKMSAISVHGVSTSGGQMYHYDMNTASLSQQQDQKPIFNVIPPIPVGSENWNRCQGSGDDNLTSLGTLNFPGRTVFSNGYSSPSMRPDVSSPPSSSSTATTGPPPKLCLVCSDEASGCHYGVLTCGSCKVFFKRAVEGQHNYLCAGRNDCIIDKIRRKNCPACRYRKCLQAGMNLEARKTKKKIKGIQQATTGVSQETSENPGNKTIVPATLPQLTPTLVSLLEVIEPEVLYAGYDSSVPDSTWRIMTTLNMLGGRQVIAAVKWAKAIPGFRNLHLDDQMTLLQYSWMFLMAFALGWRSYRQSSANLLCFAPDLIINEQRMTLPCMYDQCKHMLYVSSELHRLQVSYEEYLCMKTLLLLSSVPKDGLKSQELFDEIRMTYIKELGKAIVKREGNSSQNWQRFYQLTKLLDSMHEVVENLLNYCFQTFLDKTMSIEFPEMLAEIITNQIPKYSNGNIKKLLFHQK

[9] = system: 22RV1 xenograft; assay: 22RV1 xenograft in castrated NSG mice; assay type: in vivo
[10] = system: AR-FL in AD1 cells; assay: AR full length protein level by Western blot in AD1 cells; assay type: cell-based; conditions: 24 hours
Outline: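 AD1 cells expressing full-length AR were kept for 2 days in medium containing charcoal-stripped serum, then treated for 24 hours. Protein was extracted and Western blotted for AR using the N-terminal AR-N20 antibody, with actin as the loading control.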

[11] = system: NDRG1 and MT2A pre-mRNAs in LNCaP cells; assay: Early induction of NDRG1 and MT2A pre-mRNAs in LNCaP cells; assay type: cell-based; conditions: 10 μM, 0.1 nM R1881
[12] = target: ER in T47D cells (Homo sapiens, UniProt P03372); assay: ER protein level by Western blot in T47D cells; assay type: cell-based
Outline: as §1

[13] = system: Pr-3001 patient-derived xenograft; assay: Patient-derived xenograft Pr-3001 in castrated NSG mice; assay type: in vivo; conditions: over the course of 14 days
Outline: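 The CRPC patient specimen was collected in RPMI with penicillin/streptomycin and fungizone, minced, digested with collagenase for 2 hours and washed in serum-free medium. It was implanted subcutaneously as 1 mm³ fragments in castrated NSG mice, n=8–10 per group. At 100–200 mm³, mice were randomized to vehicle or test compound, and tumor volume was measured thrice weekly.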

[14] = system: FKBP5 expression in 22RV1 cells; assay: AR-V7-dependent FKBP5 expression in 22RV1 cells; assay type: cell-based; conditions: 22RV1, charcoal stripped serum, 48 hours
[15] = system: panel of kinases; assay: Cross-reactivity with a panel of kinases; assay type: biochemical

ER in T47D cells, sequence (P03372 whole entry): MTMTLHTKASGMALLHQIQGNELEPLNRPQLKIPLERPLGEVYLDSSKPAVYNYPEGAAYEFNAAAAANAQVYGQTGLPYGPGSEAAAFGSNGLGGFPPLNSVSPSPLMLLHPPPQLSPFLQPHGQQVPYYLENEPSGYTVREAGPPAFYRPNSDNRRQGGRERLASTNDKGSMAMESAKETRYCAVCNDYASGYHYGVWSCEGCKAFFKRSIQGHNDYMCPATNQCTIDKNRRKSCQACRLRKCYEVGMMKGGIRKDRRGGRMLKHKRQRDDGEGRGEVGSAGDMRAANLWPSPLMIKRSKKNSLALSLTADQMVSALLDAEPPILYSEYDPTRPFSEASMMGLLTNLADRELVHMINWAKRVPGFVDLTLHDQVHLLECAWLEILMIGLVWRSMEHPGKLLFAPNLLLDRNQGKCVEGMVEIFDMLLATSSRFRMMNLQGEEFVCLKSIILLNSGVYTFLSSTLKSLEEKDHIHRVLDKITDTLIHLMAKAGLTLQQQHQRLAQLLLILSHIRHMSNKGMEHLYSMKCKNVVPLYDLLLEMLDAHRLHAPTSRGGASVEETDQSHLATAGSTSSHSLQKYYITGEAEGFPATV

C[C@@](O)(Cn1ccc2cc(F)ccc21)C(=O)Nc1ccc(C#N)c(C(F)(F)F)c1 [(R)-UT-155]
inhibition of R1881-induced FKBP5 expression [1]: at concentrations comparable to that observed with UT-155 | inhibition of LNCaP proliferation [2]: inhibited the proliferation of LNCaP cells

COc1ccc(/C=C/C(=O)/C=C(O)/C=C/c2ccc(OC)c(OC)c2)cc1OC [ASC-J9]
concentrations inducing AR degradation [3]: greater than 10 μM

C[C@](O)(Cn1ccc2cc(F)ccc21)C(=O)Nc1ccc(C#N)c(C(F)(F)F)c1 [UT-155]
inhibition of PR transactivation [4]: at concentration comparable to that of the AR | inhibition of AR recruitment to the ARE on the PSA enhancer [5]: failed to inhibit | effect on PR protein levels [6]: no effect | inhibition of PSA expression in LNCaP-EnzR [7]: inhibited the expression of PSA | effect on GR protein levels [8]: no effect on GR | inhibition of 22RV1 xenograft growth ([9]; 100 mg/kg/day s.c.): 53% | effect on AR expression in AD1 cells [10]: reduces AR expression | inhibition of R1881-dependent increase in NDRG1 and MT2A pre-mRNAs at 1 and 2 hours [11]: failed to inhibit | effect on ER protein levels [12]: no effect | inhibition of Pr-3001 growth [13]: 40–60% | inhibition of AR-V7-dependent FKBP5 expression [14]: inhibited | inhibition of kinase activity [15]: no significant inhibition

CNC(=O)c1ccc(N2C(=S)N(c3ccc(C#N)c(C(F)(F)F)c3)C(=O)C2(C)C)cc1F [enzalutamide, reference compound]
inhibition of AR recruitment to the ARE on the PSA enhancer [5]: inhibited | effect on growth of 22RV1 tumors ([9]; 30 mg/kg/day s.c.): no effect
